Published values pooled from the literature.
Target: Mitogen-activated protein kinase kinase kinase 7 (MAP3K7, Homo sapiens, UniProt O43318)

CC(C)(O)[C@H]1CC[C@H](Nc2ccc3ncc(-c4cccc(C(F)(F)F)c4)n3n2)CC1  remaining activity (enzyme activity; inhibitor; 1 µM): 107%
COc1cc(Cl)c(C(=O)N[C@@H](CN[C@H]2CC[C@@H](N)CC2)Cc2ccc(C#N)cc2)cc1-c1ccc(CN[C@H](C)c2ccc(C)cc2)o1  remaining activity (enzyme activity; inhibitor; 1 µM): 96%
O=C(Nc1cnn(-c2csc(C(=O)NC3COC3)c2)c1)Nc1c(F)cccc1Cl  remaining activity (enzyme activity; inhibitor; 5 µM): 109%
Cc1ccc(Nc2nccc(N(C)c3ccc4c(C)n(C)nc4c3)n2)cc1S(N)(=O)=O  inhibition (enzyme activity; inhibitor; 0.3 µM): -8%
COc1cc(/C=C/C(=O)CC(=O)/C=C/c2ccc(O)c(OC)c2)ccc1O  activity vs control (enzyme activity; inhibitor; 1 µM): 102%
CC(C)c1ccc(NC(=O)c2cccs2)c(-c2nc3ccccc3[nH]c2=O)c1  activity vs control (enzyme activity; inhibitor; 1 µM): 106%
Cc1cc(NC(=O)c2cccc3cc(-c4cccc5[nH]nc(N)c45)ccc23)ccc1F  activity vs control (enzyme activity; inhibitor; 0.1 µM): 100%
Oc1cccc(-c2nc(N3CCOCC3)c3oc4ncccc4c3n2)c1  remaining activity (enzyme activity; inhibitor; 10 µM): 79%
C=CC(=O)Nc1cc(Nc2nccc(Nc3cc(Cl)c(F)cc3C(C)(C)O)n2)c(OC)cc1N1CC[C@@H](N(C)C)C1  inhibition (enzyme activity; inhibitor; 1 µM): 21%
CS(=O)(=O)CCNCc1ccc(-c2ccc3ncnc(Nc4ccc(OCc5cccc(F)c5)c(Cl)c4)c3c2)o1  remaining signal (cell-free assay; 0.5 µM): 89%
CS(=O)(=O)N1CCCC(NC(=O)[C@H](CCC2CCCCC2)NC(=O)c2ccc(CNc3ncnc4c3nnn4-c3ccccc3)cc2)C1 (stereo partly drawn)  remaining binding (cell-free assay; competition with immobilised ligand; 0.1 µM): 100%
FC(F)c1nc2ccccc2n1-c1nc(N2CCOCC2)nc(N2CCOCC2)n1  remaining activity (enzyme activity; inhibitor; 10 µM): 97%
O=C1NC(=O)c2cc(Nc3ccc(F)cc3)c(Nc3ccc(F)cc3)cc21  remaining signal (cell-free assay; 0.5 µM): 98.8%
Cc1cc(C)c(-n2ccn3nc(-c4cccnc4)cc23)cc1NC(=O)c1cc(C#N)cc(S(F)(F)(F)(F)F)c1  remaining binding (cell-free assay; competition with immobilised ligand; 0.1 µM): 66.2%
Cc1ccc(C(=O)Nc2ccc(CN3CCN(C)CC3)c(C(F)(F)F)c2)cc1C#Cc1cnc2cccnn12  remaining activity (enzyme activity; inhibitor; 23.5 nM): 3.3%
CO[C@@H](C)c1c(Nc2ccc([C@H](N(C)C(=O)C3CCS(=O)(=O)CC3)C(F)(F)F)cc2)cnc2cc(Cl)nn12  remaining binding (cell-free assay; competition with immobilised ligand; 1 µM): 89%
COc1cc2ncnc(Nc3ccc(F)c(Cl)c3)c2cc1OCCCN1CCOCC1  remaining signal (cell-free assay; 0.5 µM): 91.3%
O=c1nc(-c2ccccn2)sc2ccccc12  remaining binding (binding; competition with immobilised ligand; 1 µM): 78%
COc1cccc2c(NCc3ccccc3)nc(-n3c(N)nc4ccccc43)nc12  inhibition (target engagement in cells; inhibitor; chemoproteomics; 20 mM): -6.3%
COc1ccc2cc(OCC3(C(=O)O)CN(C(=O)c4ccc(F)cc4)C3)ccc2c1  remaining binding (cell-free assay; competition with immobilised ligand; 1 µM): 96%
FC(F)(F)Oc1cccc(-c2cnc3ccc(-c4ccncc4)nn23)c1  activity vs control (enzyme activity; inhibitor; radiometric; 5 µM): 58%
Cc1nc(C2CCN(C(=O)c3ccc(OC(F)(F)F)cc3N)CC2)c2ncc(N3CCN(C)CC3)cc2n1  remaining binding (cell-free assay; competition with immobilised ligand; 1 µM): 100%
CCN(CC)CCNC(=O)c1c(C)[nH]c(/C=C2\C(=O)Nc3ccc(F)cc32)c1C  inhibition (enzyme activity; inhibitor; 10 µM): 92%
CCCOc1ccc([C@H]2[C@H](C(=O)O)[C@@H](c3ccc4c(c3)OCO4)CN2CC(=O)Nc2c(CC)cccc2CC)cc1  remaining binding (cell-free assay; competition with immobilised ligand; 1 µM): 100%
Cc1ccc(C(=O)NCc2ccsc2)cc1C#Cc1cn(C(C)C)c2ncnc(N)c12  activity vs control (enzyme activity; inhibitor; 1 µM): 112%
CS(=O)(=O)N1CCCC(NC(=O)[C@H](CCC2CCCCC2)NC(=O)c2ccc(CNC(=O)c3cnc4ccccn34)cc2)C1 (stereo partly drawn)  remaining binding (cell-free assay; competition with immobilised ligand; 0.1 µM): 94%
COc1cc(Nc2cnc(C#N)c(O[C@H](C)CN(C)C)n2)ncc1-c1cnn(C)c1  remaining activity (enzyme activity; inhibitor; radiometric; 10 µM): 53%
